Reference: ChEMBL document CHEMBL1144382, “Discovery and optimisation of potent, selective, ethanolamine inhibitors of bacterial phenylalanyl tRNA synthetase” (Bioorg Med Chem Lett, 2005)

Tests used:
[1] = target: T1, Phenylalanine--tRNA ligase alpha subunit (Staphylococcus aureus, UniProt P68849); assay: Inhibitory concentration against Staphylococcus aureus Phenylalanyl-tRNA synthetase
T1 sequence (P68849 whole entry): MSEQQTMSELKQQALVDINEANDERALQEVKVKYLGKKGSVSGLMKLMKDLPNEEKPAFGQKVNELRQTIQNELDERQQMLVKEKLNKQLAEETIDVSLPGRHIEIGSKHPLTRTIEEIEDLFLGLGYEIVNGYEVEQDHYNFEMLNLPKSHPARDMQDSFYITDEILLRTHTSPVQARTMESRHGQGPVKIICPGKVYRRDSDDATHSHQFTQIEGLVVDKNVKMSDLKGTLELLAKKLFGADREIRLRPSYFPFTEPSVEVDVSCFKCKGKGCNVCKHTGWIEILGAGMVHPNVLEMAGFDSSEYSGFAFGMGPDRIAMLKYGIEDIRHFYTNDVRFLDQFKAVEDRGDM
Outline: (§1)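 Recombinant bacterial FRS (S. aureus WCUH29 enzyme cloned and overexpressed in E. coli; S. pneumoniae and H. influenzae enzymes overexpressed and purified the same way). IC50 from the full aminoacylation reaction with SPA read-out. Phenylalanine was held at the Km of each enzyme.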

[2] = target: T2, Phenylalanine--tRNA ligase alpha subunit (Haemophilus influenzae (strain ATCC 51907 / DSM 11121 / KW20 / Rd), UniProt P43819); assay: Inhibitory concentration against Haemophilus influenzae Phenylalanyl-tRNA synthetase; outline: as §1
[3] = target: T3, Phenylalanine--tRNA ligase alpha subunit (Streptococcus pneumoniae serotype 4 (strain ATCC BAA-334 / TIGR4), UniProt Q97S36); assay: Inhibitory concentration against Streptococcus pneumoniae Phenylalanyl-tRNA synthetase; outline: as §1
T3 sequence (Q97S36 whole entry): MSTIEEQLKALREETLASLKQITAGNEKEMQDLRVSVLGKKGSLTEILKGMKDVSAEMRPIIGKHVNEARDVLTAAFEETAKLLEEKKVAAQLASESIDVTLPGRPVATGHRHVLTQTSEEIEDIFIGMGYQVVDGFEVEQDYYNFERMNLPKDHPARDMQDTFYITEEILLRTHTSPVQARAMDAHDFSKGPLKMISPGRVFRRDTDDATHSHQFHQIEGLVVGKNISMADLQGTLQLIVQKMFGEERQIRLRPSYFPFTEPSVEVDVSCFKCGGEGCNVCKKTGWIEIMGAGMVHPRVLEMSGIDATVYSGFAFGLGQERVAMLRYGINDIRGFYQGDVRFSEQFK

[4] = target: T1, Phenylalanine--tRNA ligase alpha subunit; assay: Inhibitory concentration against […] Phenylalanyl-tRNA synthetase
Outline: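 Recombinant S. aureus WCUH29 FRS, cloned and overexpressed in E. coli, then purified. IC50 measured in the full aminoacylation reaction with SPA readout. Phenylalanine set at the enzyme's Km.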

[5] = target: T2, Phenylalanine--tRNA ligase alpha subunit; assay: Inhibitory concentration against Haemophilus influenzae Phenylalanyl-tRNA synthetase; NI=no inhibition at 300 nM
Outline: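 Recombinant FRS from the named species, overexpressed in E. coli and purified. IC50 measured in the full aminoacylation reaction with SPA readout. Phenylalanine set at the Km of each enzyme.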

[6] = target: T4, Phenylalanine--tRNA ligase, mitochondrial (Rattus norvegicus, UniProt Q6AYQ3); assay: Inhibitory concentration against Phenylalanyl-tRNA synthetase from rat liver
T4 sequence (Q6AYQ3 whole entry): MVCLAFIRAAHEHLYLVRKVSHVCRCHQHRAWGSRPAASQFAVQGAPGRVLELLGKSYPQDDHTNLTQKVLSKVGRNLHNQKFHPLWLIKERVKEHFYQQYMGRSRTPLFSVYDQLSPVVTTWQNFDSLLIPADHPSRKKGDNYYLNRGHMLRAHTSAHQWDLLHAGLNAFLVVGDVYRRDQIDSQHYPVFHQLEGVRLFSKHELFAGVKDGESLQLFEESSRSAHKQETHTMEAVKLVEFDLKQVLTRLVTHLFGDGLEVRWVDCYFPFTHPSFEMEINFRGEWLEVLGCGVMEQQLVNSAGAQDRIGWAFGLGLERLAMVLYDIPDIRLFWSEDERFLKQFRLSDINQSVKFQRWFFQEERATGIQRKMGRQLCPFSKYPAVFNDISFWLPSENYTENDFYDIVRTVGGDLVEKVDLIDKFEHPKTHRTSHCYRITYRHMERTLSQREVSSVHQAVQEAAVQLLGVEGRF
Outline: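 Mammalian FRS isolated from rat liver; IC50 determined to assess selectivity against the bacterial enzyme.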

T2 sequence (P43819 whole entry): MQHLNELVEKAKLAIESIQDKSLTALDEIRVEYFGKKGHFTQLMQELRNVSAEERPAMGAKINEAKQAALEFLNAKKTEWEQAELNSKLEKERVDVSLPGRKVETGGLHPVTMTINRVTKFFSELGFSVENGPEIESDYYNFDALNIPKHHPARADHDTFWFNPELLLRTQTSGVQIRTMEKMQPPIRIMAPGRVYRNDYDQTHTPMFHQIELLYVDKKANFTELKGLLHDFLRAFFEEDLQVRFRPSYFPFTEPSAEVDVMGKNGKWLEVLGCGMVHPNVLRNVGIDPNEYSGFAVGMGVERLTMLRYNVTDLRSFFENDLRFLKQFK

IC50 [1] [nM] | SMILES | further results
18 | C=CCOc1ccccc1CNCC(O)c1cc(Br)cs1 (stereo not given) | –
2500 | O=C(O)c1ccccc1CNCC(O)c1cccc(C(F)(F)F)c1 (stereo not given) | –
32 | CCNC(=O)COc1ccccc1CNCC(O)c1cc(Br)cs1 (stereo not given) | –
120 | CNC(=O)CNC(=O)COc1ccccc1CNCC(O)c1cc(Br)cs1 (stereo not given) | –
50 | COc1ccccc1CNCC(O)c1cc(Br)cs1 (stereo not given) | –
83 | COc1cccc(C(O)CNCc2ccccc2OCc2ccccc2)c1 (stereo not given) | –
18 | OC(CNCc1ccccc1OCCN1CCOCC1)c1cc(Br)cs1 (stereo not given) | –
43 | O=C(O)CCCOc1ccccc1CNCC(O)c1cc(Br)cs1 (stereo not given) | –
43 | OC(CNCc1ccccc1OCc1ccccn1)c1cc(Br)cs1 (stereo not given) | –
31 | OC(CNCc1ccccc1OCc1ccccc1)c1cccc(Cl)c1 (stereo not given) | –
250 | O=C1c2ccccc2C(=O)N1CCOc1ccccc1CNCC(O)c1cc(Br)cs1 (stereo not given) | –
110 | CN(CCO)C(=O)COc1ccccc1CNCC(O)c1cc(Br)cs1 (stereo not given) | –
8 | OCCOc1ccccc1CNCC(O)c1cc(Br)cs1 (stereo not given) | –
> 10000 | COc1ccccc1CNCC(O)c1cccc(OCc2ccccc2)c1 (stereo not given) | –
30 | CNC(=O)CNC(=O)CCCOc1ccccc1CNCC(O)c1cc(Br)cs1 (stereo not given) | –
22 | NCCCCOc1ccccc1CNCC(O)c1cc(Br)cs1 (stereo not given) | –
10 | OC(CNCc1ccccc1OCc1ccccc1)c1cc(Br)cs1 (stereo not given) | IC50 [2]: 1500 nM; IC50 [3]: 280 nM
26 | CN(CCO)C(=O)CCCOc1ccccc1CNCC(O)c1cc(Br)cs1 (stereo not given) | –
35 | COCOc1ccccc1CNCC(O)c1cc(Br)cs1 (stereo not given) | –

IC50 [1] [nM] | SMILES | further results
58 | O=C(O)CCOc1ccccc1CNCC(O)c1cc(Br)cs1 (stereo not given) | –
18 | OC(CNCc1ccccc1OCc1cccnc1)c1cc(Br)cs1 (stereo not given) | –
25 | CN(CCO)C(=O)CCOc1ccccc1CNCC(O)c1cc(Br)cs1 (stereo not given) | –
> 1000 | OCCOc1ccccc1CNC[C@H](O)c1cc(Br)cs1 | IC50 [2]: > 1000 nM; IC50 [3]: > 1000 nM
3.7 | OCCOc1ccccc1CNC[C@@H](O)c1cc(Br)cs1 | IC50 [2]: 56 nM; IC50 [3]: 190 nM
> 10000 | OC(CNCc1ccccc1OCc1ccccc1)c1cc(C(F)(F)F)cc(C(F)(F)F)c1 (stereo not given) | –
220 | NCCOc1ccccc1CNCC(O)c1cc(Br)cs1 (stereo not given) | –
16 | OC(CNCc1ccccc1OCc1ccncc1)c1cc(Br)cs1 (stereo not given) | IC50 [6]: 90000 nM
26 | CS(=O)(=O)c1ccc(COc2ccccc2CNCC(O)c2cc(Br)cs2)cc1 (stereo not given) | –
26 | OC(CNCc1ccccc1OCc1nc2ccccc2[nH]1)c1cc(Br)cs1 (stereo not given) | IC50 [2]: 150 nM; IC50 [3]: 250 nM
120 | OC(CNCc1ccccc1Oc1ccccc1)c1cc(Br)cs1 (stereo not given) | –
50 | OC(CNCc1ccccc1OCc1ccccc1)c1cccc(C(F)(F)F)c1 (stereo not given) | –
49 | N#CCOc1ccccc1CNCC(O)c1cc(Br)cs1 (stereo not given) | –
42 | NC(=O)COc1ccccc1CNCC(O)c1cc(Br)cs1 (stereo not given) | –
570 | OCc1cccc(C(O)CNCc2ccccc2OCc2ccccc2)c1 (stereo not given) | –
36 | CNC(=O)CNC(=O)CCOc1ccccc1CNCC(O)c1cc(Br)cs1 (stereo not given) | –
32 | OC(CNCc1ccccc1OCc1ccccc1)c1cccc(I)c1 (stereo not given) | –
69 | O=C1c2ccccc2C(=O)N1CCCCOc1ccccc1CNCC(O)c1cc(Br)cs1 (stereo not given) | –

SMILES | IC50 [1] [nM] | further results
C=CCOc1ccccc1CNCC(O)c1cccc(C(F)(F)F)c1 (stereo not given) | 58 | –
COc1ccccc1CNCC(O)c1cc(C(F)(F)F)ccc1C(F)(F)F (stereo not given) | > 10000 | –
OC(CNCc1ccccc1OC(F)F)c1cccc(C(F)(F)F)c1 (stereo not given) | 260 | –
COc1ccccc1CNCC(O)c1ccc(C(F)(F)F)cc1 (stereo not given) | > 10000 | –
COc1ccccc1CNCC(O)c1ccccc1C(F)(F)F (stereo not given) | > 10000 | –
Oc1ccccc1CNCC(O)c1cccc(C(F)(F)F)c1 (stereo not given) | 100 | –
OC(CNCc1ccccc1)c1cccc(C(F)(F)F)c1 (stereo not given) | 160 | IC50 [4]: 160 nM; IC50 [5]: No inhibition
COc1ccccc1CNCC(O)c1cccc(C)c1 (stereo not given) | 110 | –
COc1ccccc1CNCC(O)c1cccc(C(F)(F)F)c1 (stereo not given) | 160 | –
COc1ccccc1CNCC(O)c1cccc(Br)c1 (stereo not given) | 110 | –
COc1ccccc1CNCC(O)c1cccc(OC(F)(F)F)c1 (stereo not given) | 190 | –
Cc1ccccc1CNCC(O)c1cccc(C(F)(F)F)c1 (stereo not given) | 790 | –
